Screening results: PubChem, several laboratories
This is a sample that favours compounds with a hit; in the whole collection about 2.2% have one here.
EBI2 antag: blocks human EBI2 receptor beta-arrestin signaling; P32249; EBI2 beta-arrestin recruitment, luminescence, 7a,25-OHC stimulated; inhibition, % at 5 µM; 360,000 tested, 0.81% active; in the data active = inhibition above about 38%;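 note: enzyme fragment complementation signal reports receptor beta-arrestin coupling in cells; 0% = agonist plus DMSO wells and 100% = wells without agonist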
CXCR6 inh: inhibitors of human CXCR6 receptor | O00574 | CHO-K1 PathHunter CXCR6 beta-arrestin, luminescence | inhibition, % at 20 µM | 360,000 tested, 0.36% active; in the data active = inhibition above about 34%, passing the limit was not always enough;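 note: antagonist mode with CXCL16 agonist at 10 nM final; 0% = 10 nM CXCL16 with DMSO and 100% = unstimulated wells without agonist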
Target sequence (O00574 whole entry, looked up): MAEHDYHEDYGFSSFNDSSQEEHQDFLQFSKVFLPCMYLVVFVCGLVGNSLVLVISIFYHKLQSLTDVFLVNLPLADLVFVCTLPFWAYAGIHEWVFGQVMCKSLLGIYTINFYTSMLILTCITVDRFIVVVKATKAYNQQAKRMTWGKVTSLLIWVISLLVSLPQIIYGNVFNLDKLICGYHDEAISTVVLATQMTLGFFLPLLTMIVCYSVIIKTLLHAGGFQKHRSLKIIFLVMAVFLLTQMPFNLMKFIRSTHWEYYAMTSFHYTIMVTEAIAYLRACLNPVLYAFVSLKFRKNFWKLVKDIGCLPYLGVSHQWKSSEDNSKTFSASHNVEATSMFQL
APJ antagonist: blocks the human apelin receptor APJ | 330,000 tested, 0.32% active | inhibition, % at 20 µM | P35414 | CHO-K1 APJ beta-arrestin complementation, luminescence | AID 2521;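 active = inhibition above about 40% at 20 µM, limit read from the data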;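 note: cells challenged with 10 nM apelin-13 agonist together with compound; plate controls were apelin-13 plus DMSO wells for no effect and DMSO wells lacking apelin-13 for full effect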
Target sequence (P35414 whole entry, looked up): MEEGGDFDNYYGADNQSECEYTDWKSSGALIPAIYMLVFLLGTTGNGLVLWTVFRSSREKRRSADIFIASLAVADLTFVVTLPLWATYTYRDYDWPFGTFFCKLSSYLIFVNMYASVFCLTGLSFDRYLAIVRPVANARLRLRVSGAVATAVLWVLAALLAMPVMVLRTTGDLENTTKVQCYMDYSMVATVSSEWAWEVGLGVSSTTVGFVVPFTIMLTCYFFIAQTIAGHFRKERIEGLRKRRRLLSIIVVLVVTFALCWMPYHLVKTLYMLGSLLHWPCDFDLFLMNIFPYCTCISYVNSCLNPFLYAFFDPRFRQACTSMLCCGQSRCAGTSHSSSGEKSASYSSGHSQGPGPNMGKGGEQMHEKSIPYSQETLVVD
m5-HT2A agonist: activates the mouse 5-HT2A serotonin receptor. activation, % at 7.6 µM. AID 624169. 360,000 tested, 0.66% active. CHO-K1 mHTR2A beta-arrestin complementation, luminescence; percent of 30 µM serotonin response;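 active = activation above a run cutoff, the mean activation of all tested compounds plus 3 SD, cut at about 14% in these data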;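 note: 0% = plate median of compound wells and 100% = 30 µM serotonin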
APJ ag: activates the human apelin receptor APJ; P35414; CHO-K1 APJ PathHunter beta-arrestin, luminescence; 0% DMSO wells, 100% apelin; activation, % at 20 µM; 330,000 tested, 0.11% active;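 active = activation more than six SD over the plate average, tested at 20 µM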;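 note: 0% = DMSO alone and 100% = apelin-13 at 10 nM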
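Assay system – PathHunter CHO-K1 APJ (AGTRL-1) beta-arrestin reporter cells · Compound – one dose, 20 µM compound, 1% DMSO · Timing – compound 90 min 25 °C, reagent 1 h · Measured by – luminescence from split beta-galactosidase complementation, Galacton Star/Emerald II substrate · Measure – beta-arrestin recruitment to APJ as agonist activity, luminescent signal · Benchmarks – DMSO vs Apelin-13 10 nM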
CCR6 antagonist: CCR6 (human) receptor antagonism; P51684; CHO-K1 CCR6 PathHunter beta-arrestin, luminescence, CCL20-stimulated; inhibition, % at 20 µM; 340,000 tested, 0.49% active;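 active = compounds whose inhibition of the agonist-driven luminescence signal at 20 µM reaches about 50%, limit read from the data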;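 note: cells stimulated with CCL20 at 14 nM final; plate controls were DMSO with CCL20 for no effect and DMSO without agonist for full effect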
CXCR6 antag conf: CXCR6 antagonism confirmation, single concentration. shares compounds with CXCR6 inh. CHO-K1 CXCR6 PathHunter beta-arrestin, luminescence. inhibition, % at 20 µM. 700 tested, 65% active;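 active = mean inhibition over four retests above 40%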;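 note: receptor stimulated with 10 nM CXCL16 agonist; beta-galactosidase fragment complementation upon beta-arrestin recruitment to receptor; plate controls were CXCL16 plus DMSO for no effect and DMSO without CXCL16 for full effect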
The depositor's hits bear a star; · = no result given.

SMILES	EBI2 antag	CXCR6 inh	APJ antagonist	m5-HT2A agonist	APJ ag	CCR6 antagonist	CXCR6 antag conf
O=C(O)c1ccc(CNC(=O)C2CCN(S(=O)(=O)c3cccs3)CC2)cc1	3.3	6.3	·	-4.7	·	·	·
OC[C@@H]1CN(Cc2ccncc2)C[C@H](n2cnc3c(NC4CCCC4)ncnc32)O1	-12.4	4.4	·	9.2	·	·	·
CC(NC(=O)CCC(=O)NCc1ccc(F)cc1)c1ccccc1 (centres undefined)	7.0	79.7*	-9.3	-1.3	-2.7	17.8	-3.6
Cn1cnc([N+](=O)[O-])c1S(=O)(=O)c1cccc(Cl)c1	20.6	49.3*	36.2	-7.1	-2.9	59.4*	65.5*
O=C(O)C1CCc2sc3[nH]c(=S)n(-c4ccccc4)c(=O)c3c21 (centres undefined)	7.3	43.8*	-3.8	2.4	-5.7	10.8	19.5
Cc1cc(NCC2CCCO2)n2c(nc3ccccc32)c1C#N (centres undefined)	-10.1	4.1	-9.3	-2.8	-2.0	4.6	·
Cc1ccc(/C(O)=C/C(=O)C(=O)NC23CC4CC(CC(C4)C2)C3)cc1	-3.8	53.4*	28.4	-0.4	-16.0	69.9*	38.5
O=C(NC(=S)N1CCN(c2ccc(C(F)(F)F)cc2[N+](=O)[O-])CC1)c1cccs1	6.6	52.4*	22.1	-8.6	0.4	·	56.2*
CC(=O)Nc1ccc2c(c1)Cc1cc(N3C(=O)C=CC3=O)ccc1-2	25.2	98.8*	·	-5.8	·	115.4*	72.0*
CC(=O)Nc1cccc(/C(C)=N/NC(=O)c2cccc(S(=O)(=O)N3CCCC3)c2)c1	-2.4	-3.7	·	0.7	·	·	·
O=C(OCC(=O)c1ccccc1Br)c1ccccn1	-20.2	1.5	2.2	-0.9	-5.4	-5.2	·
O=C(CCNC(=O)c1ccco1)NCCc1ccc(Cl)cc1	7.6	40.3*	6.7	-5.9	-2.4	8.5	16.6
Cn1cnc([N+](=O)[O-])c1S(=O)(=O)Oc1ccccc1	11.1	42.1*	·	-1.9	·	49.4	59.7*
OC[C@@H]1CN(Cc2ccc3c(c2)OCO3)C[C@H](n2cnc3c(NCc4ccncc4)ncnc32)O1	-3.4	-7.8	·	-0.2	·	·	·
Cc1cc2c3c(c1)C1(C(=O)N3C(C)(C)CC2C)C(C#N)=C(N)OC2=C1C(=O)CC(C)(C)C2 (centres undefined)	-2.8	-3.1	8.2	3.6	-1.4	4.6	·
CN(c1ccccc1)c1ccc(/C=C/[N+](=O)[O-])cc1	6.6	71.4*	·	-3.2	·	·	63.4*
COc1ccc([C@H]2CC(=O)C=C(c3cccc(Br)c3)C2)cc1	41.0	1.7	8.1	-5.6	-3.1	19.4	·
O=C(COC(=O)c1ccco1)NCCNC(=O)COC(=O)c1ccco1	-1.1	35.5*	-2.6	3.1	-2.0	0.8	5.6
CCOc1cc(CNCCO)c(Cl)cc1OCC(=O)NCCc1ccccc1	7.9	70.8*	-7.5	-2.5	-1.1	-5.9	12.9
C/C(=N\NC(=O)C(c1ccccc1)c1ccccc1)c1ccccn1	27.5	86.5*	74.9*	4.2	-14.0	105.3*	107.7*
Cc1ccc2c(C)ccc(O)c2n1	-11.0	64.9*	35.3	-5.3	-5.5	83.4*	76.2*
OC(Cc1ccccc1Br)c1ncc(-c2cccc(C(F)(F)F)c2)[nH]1 (centres undefined)	5.5	-7.1	·	2.1	·	·	·
CC(C)c1ccc([C@@H]2O[C@H](CCc3ccccc3)CC3=C2C(=O)OC(C)(C)O3)cc1	5.0	10.3	·	-5.1	·	·	·
CC(=O)Nc1ccc(S(=O)(=O)Nc2cccc3cccnc23)cc1	-7.3	-3.7	7.6	-2.3	-4.5	32.4	·
O=S(=O)(/C=C/C=C/S(=O)(=O)c1ccccc1)c1ccccc1	53.7*	69.6*	·	3.6	·	88.6*	67.4*
SMILES	EBI2 antag	CXCR6 inh	APJ antagonist	m5-HT2A agonist	APJ ag	CCR6 antagonist	CXCR6 antag conf
COc1ccc(S(=O)(=O)N=N/C=C2\C=CC=CN2O)cc1OC	-7.4	3.1	·	5.8	·	·	·
O=C(NNC(=O)C12CC3CC(CC(C3)C1)C2)c1cnccn1	4.0	13.2	2.7	-2.6	-1.2	10.0	·
O=C(Nc1ccccc1)c1nnsc1S(=O)c1ccc(Cl)cc1 (centres undefined)	26.6	89.2*	21.0	-0.5	-4.2	101.1*	96.7*
CCN(CC(=O)NC(C)(C)C)Cc1nc2c(Br)cc(Br)cc2c(=O)[nH]1	7.3	53.5*	-12.0	0.2	-4.9	·	56.1*
C[C@H](NC(=O)[C@@H]1CCCN1C(=O)[C@@H]1CCCN1C(=O)c1cccc(Cl)c1)c1ccccc1	-9.0	-1.0	·	-1.2	·	·	·
COc1ccc(S(=O)(=O)N2CCC[C@H]2C(=O)N2CCC[C@H]2C(=O)NCc2ccc(F)cc2F)cc1C	-4.4	2.9	·	-1.1	·	·	·
CC1OC(CCc2cccc(Cl)c2)Cc2[nH][nH]c(=O)c21 (centres undefined)	4.4	-7.2	·	7.5	·	·	·
COC(=O)C1NN=C(C(=O)c2ccccc2)C1c1ccccc1 (centres undefined)	-3.0	-2.9	19.1	7.0	-2.1	13.1	·
CCc1nc2c(OCCC3CCCCC3)cccn2c1N(C)C(=O)c1ccc(OC)cc1	21.7	44.9*	·	-8.0	·	·	5.6
C#CCNC(=O)C[C@@H]1C[C@@]2(C(=O)OCC)CCCC=C2N(CCCCCCCC)C1=O	5.7	8.3	·	-4.8	·	·	·
CC1(C(=O)Nc2ccc3c(c2)OCCO3)CN(S(C)(=O)=O)CC(=O)N1CCc1ccccc1F (centres undefined)	1.5	·	·	1.9	·	·	·
CCCCN1CC(N2CCN(CCN(C)C)CC2)CS1(=O)=O (centres undefined)	-9.1	0.8	·	-3.2	·	·	·
CCc1nc2ccc(C(=O)Nc3cc(-c4ccccc4)ccc3OC)cn2c1N(C)CCCc1ccccc1	26.7	14.3	·	7.4	·	·	·
C/C(=C\C(=O)c1ccccc1)NNC(=O)c1ccc(Cl)cc1	1.8	46.0*	26.9	-1.8	-5.1	55.5*	6.0
CCOC(=O)C1=C(c2ccccc2)NC(N)=NC1c1ccc(OCc2ccc(C(=O)OC)cc2)cc1 (centres undefined)	1.1	34.6*	3.2	3.2	-0.6	42.6	22.6
COc1ccc(/C=C2/CCC(CN3CCOCC3)C2=O)cc1 (centres undefined)	35.7	70.4*	·	-2.8	·	87.3*	70.0*
CN(C)CC1CC/C(=C\c2ccc(O)cc2)C1=O (centres undefined)	31.3	74.8*	·	-4.0	·	85.7*	76.6*
C=C1CCN([C@@H](Cc2ccccc2)C(=O)NCCC(C)C)S(=O)(=O)c2ccccc21	28.0	41.4*	-33.9	1.8	-2.0	24.3	42.0*
COc1ccc(OC)c(CN2CCN(C(=O)c3cccc(S(=O)(=O)N(C)c4ccccc4)c3)CC2)c1	3.6	2.8	·	-2.0	·	·	·
